Reference: ChEMBL document CHEMBL1629545, “A morpholino oligomer targeting highly conserved internal ribosome entry site sequence is able to inhibit multiple species of picornavirus” (Antimicrob Agents Chemother, 2008)
Active and inactive are the calls of the source. The calls are words filed in the database; no cut-off is given here.

Legend:
SK-N-MC = assay: Cytotoxicity against human SK-N-MC cell at 10 uM after 24 hrs by MTS assay; format: cell-based
Vero = assay: Cytotoxicity against African green monkey Vero cells at 10 uM after 24 hrs by MTS assay; format: cell-based; details: chlorocebus sabaeus
HeLa [1] = assay: Cytotoxicity against human HeLa cells at 10 uM by MTS assay; format: cell-based
Summary of the method: (§1)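 HeLa cells at ~80% confluence, uninfected, exposed to 1–100 μM PPMO or water (mock) in serum-free DMEM-F-12 (1:1) for 24 h. MTS reagent was added for 4 h and absorbance read at 492 nm. Viability was expressed as percent of water-treated cells (set to 100%), averaged over 12 wells.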

HeLa [2] = assay: Cytotoxicity against human HeLa cells 10 uM after 24 hrs by MTS assay; format: cell-based; summary of the method: as §1
Poliovirus 1 = assay: Antiviral activity against Human poliovirus type 1 infected in Human HeLa cell assessed as inhibition of translation at 10 ug/ml by luciferase reporter gene assay; format: functional, organism-based
Summary of the method: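 In-cell translation control: HeLa cells electroporated with 20 μg PV1-Luc replicon RNA were placed in medium with 10 μg/ml puromycin at 37°C in 5% CO2. Luciferase in lysates was read by luminometer at hourly time points after transfection. Two experiments were averaged.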

SMILES: Cc1cn([C@H]2CN(P(=O)(OC[C@@H]3CN(P(=O)(OC[C@@H]4CN(P(=O)(OC[C@@H]5CN(P(=O)(OC[C@@H]6CN(P(=O)(OC[C@@H]7CN(P(=O)(OC[C@@H]8CN(P(=O)(OC[C@@H]9CN(P(=O)(OC[C@@H]%10CN(P(=O)(OC[C@@H]%11CN(P(=O)(OC[C@@H]%12CN(P(=O)(OC[C@@H]%13CN(P(=O)(OC[C@@H]%14CN(P(=O)(OC[C@@H]%15CN(P(=O)(OC[C@@H]%16CN(P(=O)(OC[C@@H]%17CN(P(=O)(OC[C@@H]%18CN(P(=O)(OC[C@@H]%19CN(P(=O)(OC[C@@H]%20CN(P(=O)(OC[C@@H]%21CN(P(=O)(OC[C@@H]%22CNC[C@H](n%23cnc%24c(N)ncnc%24%23)O%22)N(C)C)C[C@H](n%22cc(C)c(=O)[nH]c%22=O)O%21)N(C)C)C[C@H](n%21ccc(N)nc%21=O)O%20)N(C)C)C[C@H](n%20cnc%21c(N)ncnc%21%20)O%19)N(C)C)C[C@H](n%19cc(C)c(=O)[nH]c%19=O)O%18)N(C)C)C[C@H](n%18cc(C)c(=O)[nH]c%18=O)O%17)N(C)C)C[C@H](n%17cnc%18c(=O)[nH]c(N)nc%18%17)O%16)N(C)C)C[C@H](n%16cnc%17c(=O)[nH]c(N)nc%17%16)O%15)N(C)C)C[C@H](n%15cnc%16c(=O)[nH]c(N)nc%16%15)O%14)N(C)C)C[C@H](n%14cnc%15c(N)ncnc%15%14)O%13)N(C)C)C[C@H](n%13cc(C)c(=O)[nH]c%13=O)O%12)N(C)C)C[C@H](n%12cnc%13c(=O)[nH]c(N)nc%13%12)O%11)N(C)C)C[C@H](n%11cnc%12c(=O)[nH]c(N)nc%12%11)O%10)N(C)C)C[C@H](n%10cnc%11c(N)ncnc%11%10)O9)N(C)C)C[C@H](n9cnc%10c(=O)[nH]c(N)nc%109)O8)N(C)C)C[C@H](n8cc(C)c(=O)[nH]c8=O)O7)N(C)C)C[C@H](n7ccc(N)nc7=O)O6)N(C)C)C[C@H](n6cnc7c(N)ncnc76)O5)N(C)C)C[C@H](n5cnc6c(=O)[nH]c(N)nc65)O4)N(C)C)C[C@H](n4ccc(N)nc4=O)O3)N(C)C)C[C@@H](COP(=O)(N(C)C)N3CCN(C(=O)CCNC(=O)CCCCCNC(=O)[C@H](CCCNC(=N)N)NC(=O)CCCCCNC(=O)[C@H](CCCNC(=N)N)NC(=O)[C@H](CCCNC(=N)N)NC(=O)CCCCCNC(=O)[C@H](CCCNC(=N)N)NC(=O)[C@H](CCCNC(=N)N)NC(=O)CCCCCNC(=O)[C@H](CCCNC(=N)N)NC(=O)[C@H](CCCNC(=N)N)NC(=O)CCCCCNC(=O)[C@@H](N)CCCNC(=N)N)CC3)O2)c(=O)[nH]c1=O (stereo not given in full)
- Activity (SK-N-MC): Non-toxic
- Activity (Vero): Non-toxic
- Activity (HeLa [1]): Non-toxic
- Activity (HeLa [2]): Toxic
- Activity (Poliovirus 1): inactive

SMILES: Cc1cn([C@H]2CN(P(=O)(OC[C@@H]3CN(P(=O)(OC[C@@H]4CN(P(=O)(OC[C@@H]5CN(P(=O)(OC[C@@H]6CNC[C@H](n7cnc8c(N)ncnc87)O6)N(C)C)C[C@H](n6cnc7c(N)ncnc76)O5)N(C)C)C[C@H](n5cc(C)c(=O)[nH]c5=O)O4)N(C)C)C[C@H](n4cc(C)c(=O)[nH]c4=O)O3)N(C)C)C[C@@H](COP(=O)(N(C)C)N3C[C@@H](COP(=O)(N(C)C)N4C[C@@H](COP(=O)(N(C)C)N5C[C@@H](COP(=O)(N(C)C)N6C[C@@H](COP(=O)(N(C)C)N7C[C@@H](COP(=O)(N(C)C)N8C[C@@H](COP(=O)(N(C)C)N9C[C@@H](COP(=O)(N(C)C)N%10C[C@@H](COP(=O)(N(C)C)N%11C[C@@H](COP(=O)(N(C)C)N%12C[C@@H](COP(=O)(N(C)C)N%13C[C@@H](COP(=O)(N(C)C)N%14C[C@@H](COP(=O)(N(C)C)N%15C[C@@H](COP(=O)(N(C)C)N%16C[C@@H](COP(=O)(N(C)C)N%17C[C@@H](COP(=O)(N(C)C)N%18C[C@@H](COP(=O)(N(C)C)N%19C[C@@H](COP(=O)(N(C)C)N%20C[C@@H](COP(=O)(N(C)C)N%21C[C@@H](COP(=O)(N(C)C)N%22CCN(C(=O)CCNC(=O)CCCCCNC(=O)[C@H](CCCNC(=N)N)NC(=O)CCCCCNC(=O)[C@H](CCCNC(=N)N)NC(=O)[C@H](CCCNC(=N)N)NC(=O)CCCCCNC(=O)[C@H](CCCNC(=N)N)NC(=O)[C@H](CCCNC(=N)N)NC(=O)CCCCCNC(=O)[C@H](CCCNC(=N)N)NC(=O)[C@H](CCCNC(=N)N)NC(=O)CCCCCNC(=O)[C@@H](N)CCCNC(=N)N)CC%22)O[C@@H](n%22cnc%23c(=O)[nH]c(N)nc%23%22)C%21)O[C@@H](n%21cnc%22c(=O)[nH]c(N)nc%22%21)C%20)O[C@@H](n%20cc(C)c(=O)[nH]c%20=O)C%19)O[C@@H](n%19cnc%20c(N)ncnc%20%19)C%18)O[C@@H](n%18ccc(N)nc%18=O)C%17)O[C@@H](n%17cnc%18c(N)ncnc%18%17)C%16)O[C@@H](n%16cnc%17c(N)ncnc%17%16)C%15)O[C@@H](n%15ccc(N)nc%15=O)C%14)O[C@@H](n%14ccc(N)nc%14=O)C%13)O[C@@H](n%13ccc(N)nc%13=O)C%12)O[C@@H](n%12ccc(N)nc%12=O)C%11)O[C@@H](n%11cc(C)c(=O)[nH]c%11=O)C%10)O[C@@H](n%10cnc%11c(=O)[nH]c(N)nc%11%10)C9)O[C@@H](n9cc(C)c(=O)[nH]c9=O)C8)O[C@@H](n8cnc9c(=O)[nH]c(N)nc98)C7)O[C@@H](n7ccc(N)nc7=O)C6)O[C@@H](n6cc(C)c(=O)[nH]c6=O)C5)O[C@@H](n5cnc6c(=O)[nH]c(N)nc65)C4)O[C@@H](n4cc(C)c(=O)[nH]c4=O)C3)O2)c(=O)[nH]c1=O (stereo not given in full)
- Activity (SK-N-MC): Non-toxic
- Activity (Vero): Non-toxic
- Activity (HeLa [1]): Non-toxic
- Activity (HeLa [2]): Toxic
- Activity (Poliovirus 1): inactive

SMILES: Cc1cn([C@H]2CN(P(=O)(OC[C@@H]3CN(P(=O)(OC[C@@H]4CN(P(=O)(OC[C@@H]5CN(P(=O)(OC[C@@H]6CN(P(=O)(OC[C@@H]7CN(P(=O)(OC[C@@H]8CN(P(=O)(OC[C@@H]9CN(P(=O)(OC[C@@H]%10CN(P(=O)(OC[C@@H]%11CN(P(=O)(OC[C@@H]%12CNC[C@H](n%13cnc%14c(N)ncnc%14%13)O%12)N(C)C)C[C@H](n%12cnc%13c(N)ncnc%13%12)O%11)N(C)C)C[C@H](n%11cnc%12c(N)ncnc%12%11)O%10)N(C)C)C[C@H](n%10cc(C)c(=O)[nH]c%10=O)O9)N(C)C)C[C@H](n9cc(C)c(=O)[nH]c9=O)O8)N(C)C)C[C@H](n8cnc9c(N)ncnc98)O7)N(C)C)C[C@H](n7cnc8c(N)ncnc87)O6)N(C)C)C[C@H](n6cnc7c(=O)[nH]c(N)nc76)O5)N(C)C)C[C@H](n5ccc(N)nc5=O)O4)N(C)C)C[C@H](n4ccc(N)nc4=O)O3)N(C)C)C[C@@H](COP(=O)(N(C)C)N3C[C@@H](COP(=O)(N(C)C)N4C[C@@H](COP(=O)(N(C)C)N5C[C@@H](COP(=O)(N(C)C)N6C[C@@H](COP(=O)(N(C)C)N7C[C@@H](COP(=O)(N(C)C)N8C[C@@H](COP(=O)(N(C)C)N9C[C@@H](COP(=O)(N(C)C)N%10C[C@@H](COP(=O)(N(C)C)N%11CCN(C(=O)CCNC(=O)CCCCCNC(=O)[C@H](CCCNC(=N)N)NC(=O)CCCCCNC(=O)[C@H](CCCNC(=N)N)NC(=O)[C@H](CCCNC(=N)N)NC(=O)CCCCCNC(=O)[C@H](CCCNC(=N)N)NC(=O)[C@H](CCCNC(=N)N)NC(=O)CCCCCNC(=O)[C@H](CCCNC(=N)N)NC(=O)[C@H](CCCNC(=N)N)NC(=O)CCCCCNC(=O)[C@@H](N)CCCNC(=N)N)CC%11)O[C@@H](n%11cc(C)c(=O)[nH]c%11=O)C%10)O[C@@H](n%10cc(C)c(=O)[nH]c%10=O)C9)O[C@@H](n9cc(C)c(=O)[nH]c9=O)C8)O[C@@H](n8cc(C)c(=O)[nH]c8=O)C7)O[C@@H](n7cc(C)c(=O)[nH]c7=O)C6)O[C@@H](n6cc(C)c(=O)[nH]c6=O)C5)O[C@@H](n5cc(C)c(=O)[nH]c5=O)C4)O[C@@H](n4ccc(N)nc4=O)C3)O2)c(=O)[nH]c1=O (stereo not given in full)
- Activity (SK-N-MC): Non-toxic
- Activity (Vero): Non-toxic
- Activity (HeLa [1]): Non-toxic
- Activity (HeLa [2]): Toxic
- Activity (Poliovirus 1): inactive
